This passage reports inhibition, inhibition in vivo and IC50 results from ChEMBL document CHEMBL1145787, “Synthesis and structure-activity relationship of N-substituted 4-arylsulfonylpiperidine-4-hydroxamic acids as novel, orally active matrix metalloproteinase inhibitors for the treatment of osteoarthritis” (J Med Chem, 2003).

For assay [1], the target named is T1, Disintegrin and metalloproteinase domain-containing protein 17 (Homo sapiens, UniProt P78536). The assay is described as follows: Inhibition of Tumor necrosis factor alpha converting enzyme (TACE) at 10 uM. Summed up:
(§1)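 Dose–response curves were not generated when inhibition was below 60% at 10 μM.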

Assay [2] can be described thus: In vivo inhibitory activity against Matrix metalloprotease enzyme by dialysis implant assay, value is relative to activity of CGS-27023 (68+/-5) at 25 mg/kg. po. It is filed as functional.
The nature of assay [3]: In vivo inhibitory activity against Matrix metalloprotease enzyme by dialysis implant assay, value is relative to activity of CGS-27023 (69+/-2) at 25 mg/kg. po. It is filed as functional.
Another assay has as its target Collagenase 3 (Homo sapiens, UniProt P45452).
Assay [4] in a line: In vivo inhibition of Matrix metalloprotease enzyme by Sponge-wrapped cartilage assay, value is relative to activity of CGS-27023 (37+/-5) at 25 mg/kg. po. bid. It is filed as functional.
Assay [5] in a line: In vivo inhibitory activity against Matrix metalloprotease enzyme by dialysis implant assay, value is relative to activity of CGS-27023 (35+/-3) at 25 mg/kg. po. It is filed as functional.
Assay [6] in a line: In vivo inhibitory activity against Matrix metalloprotease enzyme by dialysis implant assay, value is relative to activity of CGS-27023 (38+/-3) at 25 mg/kg. po. It is filed as functional.
Another assay addresses T2, Interstitial collagenase (Homo sapiens, UniProt P03956).
T2 sequence (P03956 whole entry): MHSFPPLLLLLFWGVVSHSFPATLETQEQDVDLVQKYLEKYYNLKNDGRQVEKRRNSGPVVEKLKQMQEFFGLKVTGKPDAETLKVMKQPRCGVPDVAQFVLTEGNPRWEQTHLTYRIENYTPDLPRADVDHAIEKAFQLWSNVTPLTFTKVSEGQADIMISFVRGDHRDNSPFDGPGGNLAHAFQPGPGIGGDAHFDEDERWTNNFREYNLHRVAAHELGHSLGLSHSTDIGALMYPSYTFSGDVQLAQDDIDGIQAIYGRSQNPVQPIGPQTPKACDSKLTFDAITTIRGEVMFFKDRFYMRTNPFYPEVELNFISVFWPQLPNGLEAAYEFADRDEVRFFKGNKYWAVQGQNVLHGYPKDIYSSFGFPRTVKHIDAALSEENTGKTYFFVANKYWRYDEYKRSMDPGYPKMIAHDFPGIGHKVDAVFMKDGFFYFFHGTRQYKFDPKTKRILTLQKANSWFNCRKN
The assay is described as follows: In vitro inhibitory activity against matrix metalloprotease-1.

The target of assay [7] is T1, Disintegrin and metalloproteinase domain-containing protein 17. The assay is described as follows: In vitro inhibitory activity against tumor necrosis factor alpha converting enzyme (TACE).
Assay [8] in a line: In vivo inhibitory activity against Matrix metalloprotease enzyme by dialysis implant assay, value is relative to activity of CGS-27023 (35+/-4) at 25 mg/kg. po. The class given is functional.
The target in assay [9] is T3, Interstitial collagenase (Homo sapiens) (UniProt P03956).
T3 sequence (whole entry): T2 sequence (P03956 whole entry)
The assay is described as follows: Inhibition of Matrix metalloprotease-1 at 10 uM. Summed up:
as §1

For assay [10], the target named is Matrix metalloproteinase-9 (Homo sapiens, UniProt P14780). Put plainly: In vitro inhibitory activity against matrix metalloprotease-9.
The nature of assay [11]: In vivo inhibition of Matrix metalloprotease enzyme by Sponge-wrapped cartilage assay, value is relative to activity of RS-130830 (39+/-2) at 10 mg/kg. po. bid. It is filed as functional.
Assay [12] can be described thus: In vivo inhibitory activity against Matrix metalloprotease enzyme by dialysis implant assay, value is relative to activity of CGS-27023 (73+/-3) at 25 mg/kg. po. The class given is functional.
Assay [13] can be described thus: In vivo inhibitory activity against Matrix metalloprotease enzyme by dialysis implant assay, value is relative to activity of CGS-27023 (54+/-2) at 25 mg/kg. po. It is filed as functional.
Assay [14] can be described thus: In vivo inhibition of Matrix metalloprotease enzyme by Sponge-wrapped cartilage assay, value is relative to activity of CGS-27023 (25+/-4) at 25 mg/kg. po. bid. It is filed as functional.
Assay [15] is described as follows: In vivo inhibitory activity against Matrix metalloprotease enzyme by dialysis implant assay, value is relative to activity of CGS-27023 (65+/-4) at 25 mg/kg. po. The class given is functional.
A short description of assay [16]: In vivo inhibitory activity against Matrix metalloprotease enzyme by dialysis implant assay, value is relative to activity of CGS-27023 (74+/-2) at 25 mg/kg. po. The class given is functional.
The nature of assay [17]: In vivo inhibition of Matrix metalloprotease enzyme by Sponge-wrapped cartilage assay, value is relative to activity of RS-130830 (43+/-3) at 25 mg/kg. po. bid. The class given is functional.
Assay [18] can be described thus: In vivo inhibitory activity against Matrix metalloprotease enzyme by dialysis implant assay, value is relative to activity of CGS-27023 (76+/-2) at 25 mg/kg. po. The class given is functional.
Assay [19] in a line: In vivo inhibitory activity against Matrix metalloprotease enzyme by dialysis implant assay, value is relative to activity of CGS-27023 (58+/-2) at 25 mg/kg. po. The class given is functional.
Assay [20] can be described thus: In vivo inhibition of Matrix metalloprotease enzyme by Sponge-wrapped cartilage assay, value is relative to activity of RS-130830 (40+/-2) at 10 mg/kg. po. bid. The class given is functional.
Assay [21] in a line: In vivo inhibitory activity against Matrix metalloprotease enzyme by dialysis implant assay, value is relative to activity of CGS-27023 (43+/-2) at 25 mg/kg. po. It is filed as functional.
Assay [22] can be described thus: In vivo inhibition of Matrix metalloprotease enzyme by Sponge-wrapped cartilage assay, value is relative to activity of CGS-27023 (27+/-2) at 25 mg/kg. po. bid. The class given is functional.
Assay [23] can be described thus: In vivo inhibition of Matrix metalloprotease enzyme by Sponge-wrapped cartilage assay, value is relative to activity of CGS-27023 (39+/-3) at 25 mg/kg. po. bid. It is filed as functional.
A short description of assay [24]: In vivo inhibitory activity against Matrix metalloprotease enzyme by dialysis implant assay, value is relative to activity of CGS-27023 (51+/-2) at 25 mg/kg. po. It is filed as functional.

Sequence of Matrix metalloproteinase-9 (P14780 whole entry): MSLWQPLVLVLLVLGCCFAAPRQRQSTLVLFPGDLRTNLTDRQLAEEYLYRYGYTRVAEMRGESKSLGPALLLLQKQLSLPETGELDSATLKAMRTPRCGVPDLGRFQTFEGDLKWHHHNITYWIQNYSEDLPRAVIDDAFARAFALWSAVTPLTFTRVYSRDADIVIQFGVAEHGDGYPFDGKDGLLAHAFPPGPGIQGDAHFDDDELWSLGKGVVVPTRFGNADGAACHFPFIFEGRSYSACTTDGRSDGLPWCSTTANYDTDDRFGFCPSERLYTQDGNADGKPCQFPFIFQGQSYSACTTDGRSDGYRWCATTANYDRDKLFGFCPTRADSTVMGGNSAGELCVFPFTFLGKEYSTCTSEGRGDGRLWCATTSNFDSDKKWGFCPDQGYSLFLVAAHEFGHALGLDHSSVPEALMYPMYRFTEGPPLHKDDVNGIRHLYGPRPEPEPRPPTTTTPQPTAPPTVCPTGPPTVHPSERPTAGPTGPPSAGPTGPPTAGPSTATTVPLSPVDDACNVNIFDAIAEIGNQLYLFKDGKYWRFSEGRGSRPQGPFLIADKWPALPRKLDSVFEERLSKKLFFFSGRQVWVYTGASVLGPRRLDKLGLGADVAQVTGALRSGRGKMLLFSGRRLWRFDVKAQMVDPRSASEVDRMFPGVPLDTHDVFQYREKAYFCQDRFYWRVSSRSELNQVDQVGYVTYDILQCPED
T1 sequence (P78536 whole entry, the tested form may be a part): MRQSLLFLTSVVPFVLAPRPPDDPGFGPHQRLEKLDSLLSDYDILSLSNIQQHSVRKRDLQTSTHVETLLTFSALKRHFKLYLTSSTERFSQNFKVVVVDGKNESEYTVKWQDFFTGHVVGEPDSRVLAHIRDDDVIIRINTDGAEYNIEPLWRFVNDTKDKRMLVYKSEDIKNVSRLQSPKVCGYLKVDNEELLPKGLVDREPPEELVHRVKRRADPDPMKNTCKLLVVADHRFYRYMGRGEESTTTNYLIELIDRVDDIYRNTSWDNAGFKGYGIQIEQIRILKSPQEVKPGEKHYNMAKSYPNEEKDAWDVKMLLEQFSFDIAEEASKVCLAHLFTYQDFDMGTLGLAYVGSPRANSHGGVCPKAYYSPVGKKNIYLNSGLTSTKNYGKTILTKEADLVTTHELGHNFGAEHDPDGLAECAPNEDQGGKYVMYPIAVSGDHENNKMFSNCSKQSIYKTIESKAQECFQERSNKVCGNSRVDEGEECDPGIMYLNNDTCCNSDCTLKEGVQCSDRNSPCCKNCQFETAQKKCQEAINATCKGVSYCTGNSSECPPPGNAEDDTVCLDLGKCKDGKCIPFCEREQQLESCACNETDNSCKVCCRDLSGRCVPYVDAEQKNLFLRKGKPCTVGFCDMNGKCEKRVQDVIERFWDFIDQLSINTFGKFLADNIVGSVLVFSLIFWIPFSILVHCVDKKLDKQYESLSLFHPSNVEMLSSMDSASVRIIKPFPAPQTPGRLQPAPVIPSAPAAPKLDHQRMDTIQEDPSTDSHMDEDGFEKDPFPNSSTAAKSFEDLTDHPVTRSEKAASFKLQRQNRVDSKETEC

The term inhibition denotes the percentage by which the read-out fell short of the control. As usually defined, the inhibition in vivo is how much of the control response was suppressed. A low value points to a weak effect. In the case of `COc1ccc(S(=O)(=O)C2(C(=O)NO)CCN(C(C)C)CC2)cc1`, the inhibition in assay [1] is 18%. The compound also registered an inhibition in vivo at 25 mg/kg in [2] of 49%.
As a reminder, the IC50 is the concentration at which inhibition is half-maximal. For `COc1ccc(CN2CCC(C(=O)NO)(S(=O)(=O)c3ccc(OC)cc3)CC2)cc1`, the inhibition in vivo at 25 mg/kg in assay [3] worked out at 75%; in assay [4], 45%. At Collagenase 3, this compound displayed an IC50 of 2 nM.
In turn, `CCCCOc1ccc(S(=O)(=O)C2(C(=O)NO)CCN(Cc3ccc(F)cc3)CC2)cc1` registered an inhibition in vivo at 25 mg/kg in [5] of 48%. Further, the inhibition in assay [1] was determined as 39%. For the same compound, the IC50 against Collagenase 3 is 5 nM.
In assay [6], `CCN1CCC(C(=O)NO)(S(=O)(=O)c2ccc(OC)cc2)CC1` had an inhibition in vivo at 25 mg/kg of 17%. In assay [1], this compound came in with an inhibition of 25%.
As to `O=C(NO)C1(S(=O)(=O)c2ccc(OCc3ccccc3)cc2)CCN(Cc2ccccc2)CC1`, the concentration for half-maximal inhibition (IC50) against Interstitial collagenase is 40 nM; in [7], 416 nM; in [10], 3 nM. The compound further yielded an inhibition in vivo at 25 mg/kg in assay [8] of 17%. Also, the inhibition in [9] came to 48%.
`CCCCN1CCC(C(=O)NO)(S(=O)(=O)c2ccc(Oc3ccc(Cl)cc3)cc2)CC1` gave an inhibition in vivo at 10 mg/kg in [11] of 69%. In addition, the IC50 turned out to be 1070 nM against Interstitial collagenase, 301 nM in assay [7], 1 nM on Collagenase 3 and 1 nM in assay [10]. In addition, at 25 mg/kg the inhibition in vivo in assay [12] was 93%.
For `CCCCOc1ccc(S(=O)(=O)C2(C(=O)NO)CCN(Cc3ccc(OC)cc3)CC2)cc1`, the half-maximal inhibitory concentration (IC50) against Collagenase 3 turned out to be 1 nM; in [10], 3 nM. In addition, the inhibition in vivo at 25 mg/kg is 69% in assay [13] and 17% in assay [14].
In assay [15], `CCCCOc1ccc(S(=O)(=O)C2(C(=O)NO)CCN(Cc3cccc(OCCN4CCOCC4)c3)CC2)cc1` came in with an inhibition in vivo at 25 mg/kg of 27%.
For the compound `CCCCOc1ccc(S(=O)(=O)C2(C(=O)NO)CCN(CCCC)CC2)cc1`, the inhibition in vivo at 25 mg/kg in assay [16] turned out to be 86%; in assay [17], 46%. The inhibition in assay [9] was 50%. The compound also yielded an IC50 against Collagenase 3 of 2 nM.
In assay [18], `COc1ccc(S(=O)(=O)C2(C(=O)NO)CCN(Cc3ccc(C)cc3)CC2)cc1` displayed an inhibition in vivo at 25 mg/kg of 89%. Besides, the IC50 against Collagenase 3 worked out at 2 nM; in assay [10], 17 nM.
Compound `COc1ccc(S(=O)(=O)C2(C(=O)NO)CCN(C)CC2)cc1` came in with an inhibition in assay [1] of 20%. The compound further returned an inhibition in vivo at 25 mg/kg in assay [19] of 36%.
For the compound `CCCCOc1ccc(S(=O)(=O)C2(C(=O)NO)CCN(C)CC2)cc1`, the concentration for half-maximal inhibition (IC50) at Collagenase 3 stood at 2 nM; in assay [10] it was 10 nM. Further, the inhibition in vivo at 10 mg/kg in [20] was 12%. The inhibition in vivo at 25 mg/kg in assay [21] turned out to be 64%.
Consider `CCCCOc1ccc(S(=O)(=O)C2(C(=O)NO)CCN(CCCOc3ccccc3)CC2)cc1`, for which the inhibition in vivo at 25 mg/kg in assay [3] came out at 67%; in assay [22], 17%. The same compound had a concentration for half-maximal inhibition (IC50) in assay [10] of 5 nM.
With `CCCCOc1ccc(S(=O)(=O)C2(C(=O)NO)CCN(Cc3ccccc3)CC2)cc1`, the IC50 against Collagenase 3 amounted to 1 nM; in assay [10], 4 nM. Besides, the inhibition in vivo at 25 mg/kg was 53% in [23] and 80% in assay [24].
